Data from ChEMBL document CHEMBL4622964, “Designing Dihydrofolate Reductase Inhibitors as X-ray Radiosensitizers to Reverse Radioresistance of Cervical Cancer” (ACS Med Chem Lett, 2020).
Calls of active or inactive are those of the source. The calls are words filed in the database; no cut-off is given here.

Legend:
HeLa [1] = experiment: Induction of mitochondrial dysfunction in human HeLa cells assessed as change in mitochondrial membrane potential at 1 uM incubated for 24 hrs by JC1 staining based flow cytometry (reference value: 1.3%); format: functional
Procedure, shortened: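 Mitochondrial membrane potential was assessed by JC-1 flow cytometry in HeLa cells treated at 1 μM without or with 4 Gy X-rays. Green fluorescence gives the proportion of cells with lost ΔΨm.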

[2] = Toxicity in BALB/c mouse xenografted with human HeLa cells assessed as kidney damage by measuring effect on BUN level at 4 mg/kg, iv administered every 3 days for 21 days; format: organism-based; details: in vivo
Procedure, shortened: (§1)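 HeLa xenograft nude mice dosed at 4 mg/kg iv every 3 days over 21 days, alone or with X-rays; blood collected 24 h after last injection for serum biochemistry: ALT, AST (liver), BUN and uric acid (kidney).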

HeLa [3] = experiment: Induction of apoptosis in human HeLa cells assessed as caspase-9 activation at 1 uM using Ac-LEHD-AMC as substrate after 12 hrs by fluorescence based assay; format: functional, cell-based
Procedure, shortened: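 HeLa cells exposed to 1 μM compound with or without 4 Gy X-rays for 12 h; caspase 8, 9 and 3 activities measured; mean ± SD of three independent experiments.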

[4] = Drug localization in cytoplasm of human HeLa cells at 20 uM after 8 hrs by LysoTracker/DAPI staining based fluorescence microscopic analysis; format: ADME, subcellular
Procedure, shortened: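 HeLa cells pretreated with 20 μM compound; LysoTracker added 2 h and DAPI 30 min before each time point; compound green fluorescence (emission about 510 nm) overlaid with lysosome (red) and nucleus under fluorescence microscope.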

[5] = Cytotoxicity against human Ect1 cells assessed as reduction in cell viability in presence of 4 Gy irradiation by MTT assay; format: cell-based; details: light or radiation study
Procedure, shortened: (§2)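 MTT viability assay in Ect1/E6E7 normal ectocervical epithelial cells, with the test agent alone (0 Gy) or combined with 4 Gy X-rays. IC50 values are in μM.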

HeLa [6] = experiment: Induction of ROS generation in human HeLa cells by DHE fluorescent dye based microplate reader analysis relative to control; format: functional
Procedure, shortened: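 Intracellular ROS in HeLa cells were measured with the dihydroethidium probe, whose superoxide-oxidised product fluoresces red. Cells were treated with or without 4 Gy X-rays, then incubated with DHE. Fluorescence was read on a microplate reader and expressed as % of untreated cells.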

HeLa [7] = experiment: Antitumor activity against human HeLa cells xenografted in BALB/c mouse assessed as reduction in tumor growth at 4 mg/kg, iv administered for every 3 days for 21 days in presence of 4 Gy X-ray irradiation relative to control; format: functional; design: scale not given: the % may be the effect or the level left
Procedure, shortened: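 HeLa tumour-bearing nude mice were dosed at 4 mg/kg by tail-vein injection every 3 days over a 21-day period, with or without X-ray irradiation. Tumours were photographed and sectioned for H&E staining. Body weight was recorded over the 21 days.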

[8] = Drug uptake in human HeLa cells at 4 uM after 4 hrs by fluorescence based assay; format: ADME, cell-based
[9] = Toxicity in BALB/c mouse xenografted with human HeLa cells assessed as body weight loss at 4 mg/kg, iv administered for every 3 days and measured after 21 days; format: organism-based; details: in vivo, 504 h
Procedure, shortened: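 HeLa-tumor-bearing nude mice given compound at 4 mg/kg by tail-vein injection every 3 days, alone or with X-rays; body weight recorded across 21 days.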

[10] = Toxicity in BALB/c mouse xenografted with human HeLa cells assessed as kidney damage by measuring effect on uric acid level at 4 mg/kg, iv administered every 3 days for 21 days in presence of 4 Gy X-ray irradiation; format: organism-based; details: in vivo; procedure, shortened: as §1
[11] = Toxicity in BALB/c mouse xenografted with human HeLa cells assessed as kidney damage by measuring effect on BUN level at 4 mg/kg, iv administered every 3 days for 21 days in presence of 4 Gy X-ray irradiation; format: organism-based; details: in vivo; procedure, shortened: as §1
HeLa [12] = experiment: Induction of cell cycle arrest in human HeLa cells assessed as accumulation at G1 phase at 1 uM after 48 hrs in presence of 4 Gy X-ray radiation by propidium iodide staining based flow cytometric analysis (reference value: 28.6%); format: functional
[13] = Toxicity in BALB/c mouse xenografted with human HeLa cells assessed as heart damage at 4 mg/kg, iv administered for every 3 days for 21 days and measured after 24 hrs post last dose by H and E staining based light microscopic analysis; format: organism-based; details: in vivo
Procedure, shortened: (§3)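 HeLa-tumor-bearing nude mice dosed at 4 mg/kg iv every 3 days for 21 days, alone or with X-rays; euthanized 24 h after last injection; heart, liver, lungs, kidneys and spleen sectioned and stained with H&E.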

[14] = Toxicity in BALB/c mouse xenografted with human HeLa cells assessed as liver damage by measuring effect on AST level at 4 mg/kg, iv administered every 3 days for 21 days; format: organism-based; details: in vivo; procedure, shortened: as §1
HeLa [15] = experiment: Induction of apoptosis in human HeLa cells assessed as caspase-3 activation at 1 uM using Ac-DEVD-AMC as substrate after 12 hrs by fluorescence based assay relative to control; format: functional
Procedure, shortened: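 Caspase-3 and caspase-8 activities were measured in HeLa cells after 12 h at 1 μM, without or with 4 Gy X-rays. Mean ± SD of three independent experiments.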

[16] = Toxicity in BALB/c mouse xenografted with human HeLa cells assessed as heart damage at 4 mg/kg, iv administered for every 3 days for 21 days and measured after 24 hrs post last dose in presence of 4 Gy X-ray irradiation by H and E staining based light microscopic analysis; format: organism-based; details: in vivo; procedure, shortened: as §3
[17] = Cytotoxicity against human Ect1 cells assessed as reduction in cell viability by MTT assay; format: cell-based; procedure, shortened: as §2
HeLa [18] = experiment: Induction of cell cycle arrest in human HeLa cells assessed as accumulation at S phase at 1 uM after 48 hrs in presence of 4 Gy X-ray radiation by propidium iodide staining based flow cytometric analysis (reference value: 31%); format: functional
HeLa [19] = experiment: Antiproliferative activity against human HeLa cells assessed as reduction in cell viability preincubated for 12 hrs followed by 4 Gy irradiation and measured after 60 hrs by MTT assay; format: functional, cell-based; details: light or radiation study
Procedure, shortened: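 MTT viability assay in HeLa cancer cells, with the test agent alone (0 Gy) or combined with 4 Gy X-rays. IC50 values are in μM. Sensitivity enhancement ratio = IC50(0 Gy)/IC50(4 Gy).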

HeLa [20] = experiment: Inhibition of cell migration in human HeLa cells assessed as reduction in spreading rate at 1 uM after 24 hrs in presence of 4 Gy X-ray irradiation by phase contrast microscopic analysis; format: functional, cell-based
Procedure, shortened: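 Wound-healing scratch assay on HeLa monolayers, compound with or without 4 Gy X-rays; wound closure recorded by phase-contrast microscopy at set times; migrated cells counted manually; mean ± SD of three independent experiments.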

HeLa [21] = experiment: Induction of cell cycle arrest in human HeLa cells assessed as accumulation at G2/M phase at 1 uM after 48 hrs in presence of 4 Gy X-ray radiation by propidium iodide staining based flow cytometric analysis (reference value: 40.4%); format: functional
[22] = Toxicity in BALB/c mouse xenografted with human HeLa cells assessed as spleen damage at 4 mg/kg, iv administered for every 3 days for 21 days and measured after 24 hrs post last dose in presence of 4 Gy X-ray irradiation by H and E staining based light microscopic analysis; format: organism-based; details: in vivo; procedure, shortened: as §3
[23] = Toxicity in BALB/c mouse xenografted with human HeLa cells assessed as kidney damage by measuring effect on uric acid level at 4 mg/kg, iv administered every 3 days for 21 days; format: organism-based; details: in vivo; procedure, shortened: as §1

Nc1nc(N)c2nc3c(nc2n1)-c1cccc2cccc-3c12
Activity (HeLa [1]): 6.8% | Activity [2]: Non-Toxic | Activity (HeLa [3]): Active | Drug uptake [4]: Active | IC50 [5]: 3.1 µM | Activity (HeLa [6]): 132% | Activity (HeLa [7]): 32% | Drug uptake [8]: Active | Activity [9]: Non-Toxic | Activity [10]: Non-Toxic | Activity [11]: Non-Toxic | Activity (HeLa [12]): 47.7% | Activity [13]: Non-Toxic | Activity [14]: Non-Toxic | Activity (HeLa [15]): 121% | Activity [16]: Non-Toxic | IC50 [17]: 6.9 µM | Activity (HeLa [18]): 16.1% | IC50 (HeLa [19]): 0.64 µM | inhibition (HeLa [20]): Active | Activity (HeLa [21]): 36.2% | Activity [22]: Non-Toxic | Activity [23]: Non-Toxic
